From ChEMBL document CHEMBL4190344, “Synthesis of substituted phenanthrene-9-benzimidazole conjugates: Cytotoxicity evaluation and apoptosis inducing studies” (Eur J Med Chem, 2017)
Activity calls are given as the source filed them. The calls are words filed in the database; no cut-off is given here.

Tests used:
[1] = system: HCT-15; experiment: Cytotoxicity in human HCT15 cells incubated for 48 hrs by MTT assay; format: functional, cell-based; conditions: HCT-15, 48 h
Outline: (§1)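 Cells (1 × 10^4/well) were seeded in medium with 10% FBS and left 24 h at 37 °C. Compound diluted in medium was then added, alongside a vehicle control, for 48 h. MTT (5 mg/mL stock) was added for 4 h, formazan dissolved in DMSO and absorbance read at 570 nm. IC50 taken as the concentration giving 50% inhibition.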

[2] = system: Calf thymus DNA; experiment: Binding affinity to calf thymus DNA assessed as increase in relative viscosity of DNA-compound complex at 5 uM by viscometry; format: nucleic-acid assay; conditions: Bos taurus
Outline: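 Viscosity titration of test compound (5 µM) into CT-DNA (50 µM) in 100 mM Tris-HCl pH 7.0. Rolling-ball viscometer, ball fall time read at angles of 20° to 70°, Peltier-held temperature, viscosity calculated at 25 °C.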

[3] = system: PC-3; experiment: Cell cycle arrest in human PC3 cells assessed as accumulation at G2/M phase at 10 uM incubated for 24 hrs by propidium iodide staining based flow cytometry (reference value: […])
[4] = system: PC-3; experiment: Induction of mitochondrial membrane potential loss in human PC3 cells assessed as JC1 monomer level at 2.5 uM incubated for 24 hrs by JC1 staining based flow cytometry (reference value: 22.8%); format: functional
[5] = system: PC-3; experiment: Induction of mitochondrial membrane potential loss in human PC3 cells assessed as JC1 aggregate level at 5 uM incubated for 24 hrs by JC1 staining based flow cytometry (reference value: 76.94%); format: functional
[6] = system: PC-3; experiment: Induction of mitochondrial membrane potential loss in human PC3 cells assessed as JC1 monomer level at 10 uM incubated for 24 hrs by JC1 staining based flow cytometry (reference value: 22.8%); format: functional
[7] = system: PC-3; experiment: Cell cycle arrest in human PC3 cells assessed as accumulation at G0/G1 phase at 2.5 uM incubated for 24 hrs by propidium iodide staining based flow cytometry (reference value: 56.67%); format: functional
[8] = system: PC-3; experiment: Induction of apoptosis in human PC3 cells assessed as necrotic cells level at 2.5 uM incubated for 24 hrs by annexin V-FITC/propidium iodide dual staining based flow cytometry (reference value: 0.59%); format: functional
Outline: (§2)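 PC-3 cells were grown 24 h, then treated 24 h at 2.5, 5.0 or 10 µM. Cells were trypsinised, washed twice in ice-cold PBS and stained in binding buffer with Annexin V-FITC followed by propidium iodide at room temperature in the dark. 10,000 cells per sample were run on a flow cytometer, with quadrants scored as live, early apoptotic, late apoptotic or necrotic.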

[9] = system: PC-3; experiment: Induction of apoptosis in human PC3 cells assessed as early apoptotic cells level at 10 uM incubated for 24 hrs by annexin V-FITC/propidium iodide dual staining based flow cytometry (reference value: 11.76%); format: functional; outline: as §2
[10] = system: PC-3; experiment: Induction of morphological changes in human PC3 cells assessed as increase in nuclear shrinkage at 2.5 to 10 uM incubated for 48 hrs by phase contrast microscopy; format: functional, cell-based
Outline: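 PC-3 cells at 1 × 10^5 cells/mL adhered overnight, then received compound at 2.5, 5.0 or 10.0 µM. After 48 h, morphology (viable cell number, nuclear shrinkage, detachment) was imaged by phase contrast microscopy.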

[11] = system: PC-3; experiment: Induction of apoptosis in human PC3 cells assessed as viable cells level at 10 uM incubated for 24 hrs by annexin V-FITC/propidium iodide dual staining based flow cytometry (reference value: 76.73%); format: functional; outline: as §2
[12] = system: PC-3; experiment: Induction of apoptosis in human PC3 cells assessed as induction of horse-shoe shaped nuclei formation at 2.5 to 10 uM incubated for 48 hrs by DAPI staining based fluorescence microscopy; format: functional, cell-based
Outline: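 Compound-treated PC-3 cells were PBS-washed, permeabilised with 0.1% Tween 20 for 10 min and stained with 1 µM DAPI. Nuclear morphology was viewed by fluorescence microscopy at ex 359/em 461 nm, 200×.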

[13] = system: PC-3; experiment: Cell cycle arrest in human PC3 cells assessed as accumulation at S phase at 2.5 uM incubated for 24 hrs by propidium iodide staining based flow cytometry (reference value: 13.92%); format: functional
[14] = system: PC-3; experiment: Induction of cell death in human PC3 cells assessed as induction of chromatin condensation at 10 uM incubated for 48 hrs by acridine orange and ethidium bromide staining based fluorescence microscopy; format: functional
Outline: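 PC-3 cells (1 × 10^6 cells/mL) were treated with compound and kept 48 h at 37 °C, 5% CO2. Acridine orange and ethidium bromide (10 µg/mL) were added in equal volumes. After 10 min, cells were imaged by fluorescence microscopy (ex 488/em 550 nm, 200×).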

[15] = system: PC-3; experiment: Induction of reactive oxygen species in human PC3 cells at 2.5 to 10 uM incubated for 6 hrs by DCFDA dye based spectrofluorometry; format: functional, cell-based
Outline: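 PC-3 cells (1 × 10^6 cells/mL) adhered overnight, then were treated at 2.5, 5.0 or 10.0 µM. Medium was replaced with DCFDA 10 µM for 30 min in the dark, and fluorescence read by spectrofluorometer at ex 488/em 525 nm. N-acetyl cysteine pretreatment before compound and H2O2 were used as comparisons.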

[16] = system: PC-3; experiment: Induction of apoptosis in human PC3 cells assessed as viable cells level at 5 uM incubated for 24 hrs by annexin V-FITC/propidium iodide dual staining based flow cytometry (reference value: 76.73%); format: functional; outline: as §2
[17] = system: PC-3; experiment: Cell cycle arrest in human PC3 cells assessed as accumulation at subG1 phase at 2.10 uM incubated for 24 hrs by propidium iodide staining based flow cytometry (reference value: 1.71%); format: functional
[18] = system: PC-3; experiment: Cytotoxicity in human PC3 cells incubated for 48 hrs by MTT assay; format: functional, cell-based; conditions: PC-3, 48 h; outline: as §1
[19] = system: PC-3; experiment: Induction of apoptosis in human PC3 cells assessed as late apoptotic cells level at 10 uM incubated for 24 hrs by annexin V-FITC/propidium iodide dual staining based flow cytometry (reference value: 10.92%); format: functional; outline: as §2
[20] = system: HCT-116; experiment: Cytotoxicity in human HCT116 cells incubated for 48 hrs by MTT assay; format: functional, cell-based; conditions: HCT-116, 48 h
Outline: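 Cells (1 × 10^4/well) were seeded in medium with 10% FBS and left 24 h at 37 °C. Compound diluted in medium was then added, alongside a vehicle control, for 48 h. MTT (5 mg/mL stock) was added for 4 h, formazan dissolved in DMSO and absorbance read at 570 nm.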

[21] = system: PC-3; experiment: Cell cycle arrest in human PC3 cells assessed as accumulation at subG1 phase at 5 uM incubated for 24 hrs by propidium iodide staining based flow cytometry (reference value: 1.71%); format: functional
[22] = system: PC-3; experiment: Induction of apoptosis in human PC3 cells incubated for 24 hrs by annexin V-FITC/propidium iodide dual staining based flow cytometry; format: functional, cell-based; outline: as §2

**Q.** What does the source list for `COc1ccc2cc(-c3nc4ccc(F)cc4[nH]3)c3cc(OC)c(OC)cc3c2c1`?
**A.** IC50 [1]: > 20 µM; Activity [2]: Active; Activity [3]: 44.16%; Activity [4]: 33.35%; Activity [5]: 32.38%; Activity [6]: 95.64%; Activity [7]: 55.93%; Activity [8]: 0.21%; Activity [9]: 22.94%; Activity [10]: Active; Activity [11]: 27.68%; Activity [12]: Active; Activity [13]: 11.3%; Activity [14]: Active; Activity [15]: Dose-dependent effect; Activity [16]: 32.12%; Activity [17]: 5.01%; IC50 [18]: 6.32 µM; Activity [19]: 49.02%; IC50 [20]: > 20 µM; Activity [21]: 5.01%; Activity [22]: Dose-dependent effect
